Common to all, as to format: cell-based
The target in series [1] is T1, Kir3.1/Kir3.4 (Homo sapiens) (UniProt P48549+P48544). Kind of series: (§1) Inhibition of GIRK-1/4 channel (unknown origin) expressed in HEK293 cells by automated patch clamp method. A digest of the protocol: (§2)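 Whole-cell currents by automated patch clamp in HEK-293 cells stably expressing GIRK1/4 (Kir3.1/3.4). Screening at 1 and 10 μM on two or three cells. Concentration-response at four concentrations (0.3, 1, 3, 10 μM) on five or six cells, used for IC50. Currents corrected to the K+-free external solution as baseline. Means ± SEM.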
In general terms: Patch clamp records ionic current or voltage across a cell membrane.

For a further series, the target named is T2, Kir3.1/Kir3.4 (Homo sapiens, UniProt P48544+P48549).
T2 sequence (P48549 whole entry): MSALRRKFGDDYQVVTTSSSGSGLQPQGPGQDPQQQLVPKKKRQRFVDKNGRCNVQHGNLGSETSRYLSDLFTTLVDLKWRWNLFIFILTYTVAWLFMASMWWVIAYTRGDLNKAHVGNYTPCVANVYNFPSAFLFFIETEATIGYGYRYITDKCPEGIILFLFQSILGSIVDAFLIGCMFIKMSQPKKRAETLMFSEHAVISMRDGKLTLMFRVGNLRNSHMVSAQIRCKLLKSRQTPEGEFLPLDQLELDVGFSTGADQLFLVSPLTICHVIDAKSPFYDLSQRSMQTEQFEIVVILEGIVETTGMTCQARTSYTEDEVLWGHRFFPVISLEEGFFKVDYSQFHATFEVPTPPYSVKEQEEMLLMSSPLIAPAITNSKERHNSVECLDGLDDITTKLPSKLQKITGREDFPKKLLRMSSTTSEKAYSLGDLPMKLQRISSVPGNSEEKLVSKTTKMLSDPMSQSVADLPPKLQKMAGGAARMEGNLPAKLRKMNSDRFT
T2 sequence (P48544 whole entry): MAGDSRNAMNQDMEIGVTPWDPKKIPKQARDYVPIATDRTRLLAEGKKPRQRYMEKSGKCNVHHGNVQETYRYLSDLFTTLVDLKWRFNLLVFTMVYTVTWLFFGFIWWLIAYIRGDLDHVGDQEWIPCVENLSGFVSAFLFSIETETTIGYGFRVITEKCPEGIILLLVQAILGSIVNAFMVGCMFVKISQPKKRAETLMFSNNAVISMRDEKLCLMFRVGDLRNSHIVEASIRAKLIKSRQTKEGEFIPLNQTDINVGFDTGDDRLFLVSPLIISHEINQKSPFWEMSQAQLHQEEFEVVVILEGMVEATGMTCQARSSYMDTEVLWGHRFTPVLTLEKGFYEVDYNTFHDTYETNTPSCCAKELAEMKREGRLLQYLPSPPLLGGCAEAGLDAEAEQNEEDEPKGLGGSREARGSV
The description is as §1. In short, it runs like this: as §2

Series [2] concerns the target T1, Kir3.1/Kir3.4 (Homo sapiens). Kind of series: Inhibition of GIRK-1/4 channel (unknown origin) expressed in HEK293 cells at 10 uM by automated patch clamp method relative to control. A digest of the protocol:
(§3)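 HEK-293 cells stably expressing GIRK1/4 (Kir3.1/3.4) K+ channels; whole-cell currents recorded by automated patch clamp. Compounds screened at 1 and 10 μM, two or three cells per condition. Current values corrected using the current measured in K+-free external solution as baseline. Inhibition expressed as % of GIRK current; mean ± SEM, n = 2–3.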

The target is the same in series [3]. Nature of the series: Inhibition of GIRK-1/4 channel (unknown origin) expressed in HEK293 cells at 1 uM by automated patch clamp method relative to control. A digest of the protocol: as §3
Series [4] addresses T3, hERG (KCNH2) (Homo sapiens, UniProt Q12809). Kind of series: Inhibition of human ERG expressed in HEK293 cells at 1 uM by automated patch clamp method relative to control. The settings on record: HEK293 cells that express hERG. In short, it runs like this:
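Automated whole-cell patch clamp in HEK-293 cells stably transfected with hERG (Kv11.1) cDNA. Increasing concentrations (1 and 10 μM) applied, two cells each. Current amplitude inhibition expressed as %, means ± SEM. 10 μM amitriptyline used as reference blocker.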

Series [5] deals with T3, hERG (KCNH2). Kind of series: Inhibition of human ERG expressed in HEK293 cells at 10 uM by automated patch clamp method relative to control. As to conditions: HEK293 cells that express hERG.

Broadly, the inhibition is the drop in the measured response relative to a control, in per cent. For orientation: IC50 means the concentration at which inhibition is half-maximal. A lower IC50 goes with greater potency in that assay.

T3 sequence (Q12809 whole entry): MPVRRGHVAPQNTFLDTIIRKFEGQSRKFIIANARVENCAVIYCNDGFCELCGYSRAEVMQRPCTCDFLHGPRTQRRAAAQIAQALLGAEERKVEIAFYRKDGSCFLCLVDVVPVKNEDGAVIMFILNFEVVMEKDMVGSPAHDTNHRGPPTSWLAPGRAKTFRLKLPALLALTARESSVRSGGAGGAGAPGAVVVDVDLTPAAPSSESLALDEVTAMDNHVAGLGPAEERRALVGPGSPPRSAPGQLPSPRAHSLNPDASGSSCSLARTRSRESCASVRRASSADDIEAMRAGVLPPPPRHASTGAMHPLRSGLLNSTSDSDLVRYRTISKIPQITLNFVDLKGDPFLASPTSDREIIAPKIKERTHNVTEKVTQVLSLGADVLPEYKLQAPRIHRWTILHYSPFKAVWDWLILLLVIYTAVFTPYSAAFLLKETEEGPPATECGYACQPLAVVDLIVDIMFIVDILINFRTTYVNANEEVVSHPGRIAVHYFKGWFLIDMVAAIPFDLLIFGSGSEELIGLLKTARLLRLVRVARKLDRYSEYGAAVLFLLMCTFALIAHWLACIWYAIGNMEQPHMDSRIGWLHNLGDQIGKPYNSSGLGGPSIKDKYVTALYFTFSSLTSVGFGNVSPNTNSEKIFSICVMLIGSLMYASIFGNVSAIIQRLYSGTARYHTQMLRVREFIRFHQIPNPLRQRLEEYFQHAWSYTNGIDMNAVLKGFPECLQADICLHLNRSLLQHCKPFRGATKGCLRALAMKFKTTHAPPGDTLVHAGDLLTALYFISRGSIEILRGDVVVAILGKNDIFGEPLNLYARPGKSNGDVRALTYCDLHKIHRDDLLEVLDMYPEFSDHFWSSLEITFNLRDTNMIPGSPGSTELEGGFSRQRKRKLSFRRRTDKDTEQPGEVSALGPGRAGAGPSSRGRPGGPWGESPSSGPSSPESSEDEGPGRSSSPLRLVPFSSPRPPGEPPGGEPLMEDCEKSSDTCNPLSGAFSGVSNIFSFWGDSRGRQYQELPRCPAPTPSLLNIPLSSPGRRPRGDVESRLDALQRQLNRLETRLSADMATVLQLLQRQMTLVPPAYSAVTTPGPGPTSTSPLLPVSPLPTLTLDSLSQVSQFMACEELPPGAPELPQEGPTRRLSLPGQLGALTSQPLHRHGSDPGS

Regarding `CC(=O)O[C@@H]1C[C@@H](OC(C)=O)C(C)(C)/C=C/[C@H](C)[C@H](OC(C)=O)[C@@]2(O)C[C@H](C)[C@H](OC(=O)c3ccccc3)[C@@H]2/C=C/1C` [EUPHORNIN], the inhibition result was “Dose-dependent effect” in series [1], 78.7% in series [2] and 31.1% in series [3]. Also, 2630 nM corresponded to half-maximal inhibition against Kir3.1/Kir3.4 (IC50). This molecule also returned an inhibition at 1 µM on hERG (KCNH2) [4] of 3.3%. On hERG (KCNH2) [5], this molecule registered an inhibition at 10 µM of 19%.

Consider `CC(=O)O[C@H]1[C@@H](C)/C=C/C(C)(C)[C@H](O)[C@@H](O)[C@@H](O)/C(C)=C/[C@H]2[C@@H](OC(=O)c3ccccc3)[C@@H](C)C[C@@]21O`, for which the inhibition in series [2] is 25.7%; in series [3], 15.7%.

For `C/C=C(\C)C(=O)O[C@H]1/C(C)=C/[C@H]2[C@@H](OC(=O)c3ccccc3)[C@@H](C)C[C@]2(O)[C@@H](OC(=O)/C(C)=C/C)[C@@H](C)/C=C/C(C)(C)[C@H](OC(C)=O)[C@H]1OC(C)=O`, the inhibition turned out to be 35.7% in series [2] and 23.5% in series [3].

Turning to `CC(=O)OCC(=O)O[C@@H]1[C@H]2[C@@H](OC(=O)c3ccccc3)[C@@H](C)C[C@]2(O)[C@@H](OC(C)=O)[C@]2(C)C[C@@]1(OC(C)=O)C[C@H]1C(=O)C(C)(C)C[C@@H]12`, the figures for the inhibition in series [2] and in series [3] were 28.6% and 17.7%, respectively.

For `C/C=C(/C)C(=O)OCC1(C)[C@H]2[C@@H]3C=C(COC(C)=O)[C@@H](O)[C@]4(O)[C@@H](OC(=O)/C(C)=C\C)C(C)=C[C@]4(C3=O)[C@H](C)C[C@H]21` (stereo partly specified), the values for the inhibition in series [2] and in series [3] were 45.1% and 16.4%, respectively.

`CCCNCC(O)COc1ccccc1C(=O)CCc1ccccc1` (stereo unspecified) had an inhibition in series [3] of 60.6 to 94.2%.

As for `C/C=C(/C)C(=O)O[C@H]1C(C)=C[C@@]23C(=O)[C@@H](C=C(C)[C@@H](O)[C@]12O)[C@H]1[C@@H](C[C@H]3C)C1(C)C`, the inhibition entry was “Dose-dependent effect” in series [1], 52.3% in series [2] and 23.8% in series [3]. On Kir3.1/Kir3.4, this molecule gave an IC50 of 12100 nM. The molecule further returned an inhibition at 1 µM at hERG (KCNH2) [4] of 1.8%. Moreover, the inhibition at 10 µM against hERG (KCNH2) [5] is 7.9%.

On to `CC(=O)O[C@@H]1[C@@H](OC(C)=O)C(C)(C)/C=C/[C@H](C)[C@H](OC(C)=O)[C@@]2(O)C[C@H](C)[C@H](OC(=O)c3ccccc3)[C@@H]2/C=C(\C)[C@@H]1O`, for which the inhibition was determined as 66.6% in series [2] and 16.8% in series [3].

As to `CC(=O)O[C@@H]1[C@@H](OC(C)=O)C(C)(C)/C=C/[C@H](C)[C@H](OC(C)=O)[C@@]2(O)C[C@H](C)[C@H](OC(=O)c3ccccc3)[C@@H]2/C=C(\C)[C@@H]1OC(C)=O`, the inhibition result in series [1] is “Dose-dependent effect”; in series [2] it was 83.4%; in series [3], 33.8%. It took 1690 nM to reach half-maximal inhibition at Kir3.1/Kir3.4 (IC50). At hERG (KCNH2) [4], this molecule yielded an inhibition at 1 µM of 13.2%. Testing at 10 µM against hERG (KCNH2) [5] gave an inhibition of 24%.

For `C/C=C(\C)C(=O)O[C@H]1[C@@H](C)/C=C/C(C)(C)[C@H](OC(C)=O)[C@@H](OC(C)=O)[C@@H](O)/C(C)=C/[C@H]2[C@@H](OC(=O)c3ccccc3)[C@@H](C)C[C@@]21O`, the inhibition in series [2] was found to be 60.8%; in series [3], 15.3%.

Turning to `C=C1CC[C@@H](OC(=O)/C=C/c2ccccc2)C(C)(C)/C=C/[C@H](C)C(=O)[C@@]2(O)C[C@H](C)[C@H](OC(=O)/C=C/c3ccccc3)[C@@H]2[C@H]1OC(C)=O`, the inhibition in series [2] was found to be 23.7%; in series [3], 22.2%.

In the case of `C/C=C(/C)C(=O)OCC1(C)[C@H]2[C@@H]3C=C(C)[C@@H](O)[C@]4(O)[C@@H](OC(=O)/C(C)=C\C)C(C)=C[C@]4(C3=O)[C@H](C)C[C@H]21` (stereo partly specified), the inhibition entry in series [1] was “Dose-dependent effect”; in series [2], 80.4%; in series [3], 43.9%. The IC50 against Kir3.1/Kir3.4 was 1450 nM. The molecule also displayed an inhibition at 1 µM against hERG (KCNH2) [4] of 11.2%. Also, at hERG (KCNH2) [5], the inhibition at 10 µM was determined as 55.4%.

For `CC(=O)O[C@H]1/C(C)=C/[C@H]2[C@@H](OC(=O)c3ccccc3)[C@@H](C)C[C@]2(O)[C@@H](OC(C)=O)[C@@H](C)/C=C/C(C)(C)[C@H](O)[C@H]1O`, the results for the inhibition in series [2] and in series [3] were 23.5% and 11.2%, respectively.

Consider `C/C=C(\C)C(=O)O[C@H]1/C(C)=C/[C@H]2[C@@H](OC(=O)c3ccccc3)[C@@H](C)C[C@]2(O)[C@@H](OC(C)=O)[C@@H](C)/C=C/C(C)(C)[C@H](OC(C)=O)[C@H]1OC(C)=O`, for which the results for the inhibition result in series [1], in series [2] and in series [3] were “Dose-dependent effect”, 85% and 38.5%, respectively. The molecule further had an IC50 on Kir3.1/Kir3.4 of 1600 nM. In addition, the inhibition at 1 µM on hERG (KCNH2) [4] worked out at 6.5%. This molecule also came in with an inhibition at 10 µM against hERG (KCNH2) [5] of 24.4%.

For `C/C=C(\C)C(=O)O[C@@H]1C[C@@H](OC(C)=O)C(C)(C)/C=C/[C@H](C)[C@H](OC(C)=O)[C@@]2(O)C[C@H](C)[C@H](OC(=O)c3ccccc3)[C@@H]2/C=C/1C`, the inhibition entry in series [1] was “Dose-dependent effect”; in series [2], 88.7%; in series [3] it was 35.5%. The IC50 on Kir3.1/Kir3.4 came to 1310 nM. In addition, at hERG (KCNH2) [4], the inhibition at 1 µM is 10.8%. In addition, at 10 µM the inhibition at hERG (KCNH2) [5] was 24.9%.

With `CC(=O)O[C@@H]1[C@@H](O)[C@@H](OC(C)=O)/C(C)=C/[C@H]2[C@@H](OC(=O)c3ccccc3)[C@@H](C)C[C@]2(O)[C@@H](OC(C)=O)[C@@H](C)/C=C/C1(C)C`, the figures for the inhibition in series [2] and in series [3] were 26.8% and 16%, respectively.

With `CC(=O)O[C@@H]1[C@@H](OC(C)=O)C(C)(C)/C=C/[C@H](C)[C@H](O)[C@@]2(OC(C)=O)C[C@H](C)[C@H](OC(=O)c3ccccc3)[C@@H]2/C=C(\C)[C@@H]1OC(C)=O`, the inhibition entry in series [1] is “Dose-dependent effect”; in series [2] it was 66%; in series [3], 27.2%. On Kir3.1/Kir3.4, the midpoint of inhibition, the IC50, lay at 3400 nM. The molecule also yielded an inhibition at 1 µM against hERG (KCNH2) [4] of 11.2%. On hERG (KCNH2) [5], this molecule had an inhibition at 10 µM of 22.7%.

Source of the values: ChEMBL document CHEMBL4266051, “Diterpenoids from Euphorbia dulcis with Potassium Ion Channel Inhibitory Activity with Selective G Protein-Activated Inwardly Rectifying Ion Channel (GIRK) Blocking Effect” (J Nat Prod, 2018).
